Experimental data as given in PubChem BioAssay.
The source made the active and inactive calls.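 The calls were made as follows, unless noted: active = mean duplicate potentiation above the buffer control mean plus 5 SD of buffer wells; inactive = the rest.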

These compounds were tested against Potassium voltage-gated channel subfamily KQT member 1 (Homo sapiens) (UniProt P51787) (assay: enhancement of KCNQ1 channel thallium flux – FluxOR thallium flux, CHO cells, duplicates, confirmation (AID 493007;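 active = potentiation averaged over duplicate wells exceeding buffer-only control mean by more than 3 SD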;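 as to outcome: cells depolarized by a potassium plus thallium sulfate stimulus after compound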;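 as to potentiation: 0% = buffer-only wells and 100% = R-L3 activator control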)). Settings: KCNQ1 cell line, FluxOR thallium flux fluorescence, at 10 µM; hits give high values, % of reference activator effect, buffer zero.
Chain of Potassium voltage-gated channel subfamily KQT member 1 (Homo sapiens) (P51787 whole entry, looked up): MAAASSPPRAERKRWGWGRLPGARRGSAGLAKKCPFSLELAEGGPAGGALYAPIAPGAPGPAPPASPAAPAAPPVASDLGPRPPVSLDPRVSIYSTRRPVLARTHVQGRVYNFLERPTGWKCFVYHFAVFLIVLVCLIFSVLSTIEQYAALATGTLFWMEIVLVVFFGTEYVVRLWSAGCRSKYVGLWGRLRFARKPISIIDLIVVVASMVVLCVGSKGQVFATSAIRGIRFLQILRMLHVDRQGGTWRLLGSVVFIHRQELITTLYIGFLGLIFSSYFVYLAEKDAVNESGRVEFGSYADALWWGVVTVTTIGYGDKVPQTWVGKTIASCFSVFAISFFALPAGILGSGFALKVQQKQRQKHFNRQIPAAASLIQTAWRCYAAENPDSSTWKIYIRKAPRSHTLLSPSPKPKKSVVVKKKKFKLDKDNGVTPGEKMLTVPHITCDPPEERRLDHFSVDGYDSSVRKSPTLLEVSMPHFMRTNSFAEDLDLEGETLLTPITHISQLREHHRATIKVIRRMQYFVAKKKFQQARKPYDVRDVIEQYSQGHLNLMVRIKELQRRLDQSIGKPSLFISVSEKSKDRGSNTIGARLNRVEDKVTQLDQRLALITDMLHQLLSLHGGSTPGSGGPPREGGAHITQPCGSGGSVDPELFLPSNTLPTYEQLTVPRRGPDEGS
Procedure, shortened: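 Assay system: CHO cells carrying KCNQ1 | Controls: Buffer and R-L3 controls | Schedule: FluxOR dye loading 90 min, compound exposure 20 min, room temperature | Read-out: Baseline-normalized fluorescence change, percent of buffer-to-R-L3 range | Replicates: Each compound tested in duplicate | Technique: Kinetic thallium influx fluorescence with FluxOR dye, 10 s baseline, 110 s post-stimulus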
In the case of `C/C(Cl)=C\Cn1c(O)c(N=NC(N)=S)c2cc(Br)ccc21`, the potentiation is reported as 70.5% (active). In the case of `Cc1ccccc1C([O-])=Nc1ccc[n+](-c2nc3ccccc3nc2NS(=O)(=O)c2ccccc2)c1`, the outcome is reported as “inactive”. For `COc1ccc(-c2nc(CS(=O)CC(=O)NC3CCCC3)c(C)o2)cc1OC` (stereo not given), the potentiation was 85% (active). For `Cc1ccc(N2C(=O)N3[C@H](c4ccc(F)cc4)[C@@H]4C(=O)N(C5CCCCC5)C(=O)[C@@H]4[C@]3(Cc3ccccc3)C2=O)cc1`, the outcome was “inactive”. In the case of `CCn1c(CSc2nc3ccccc3n2C)nc2ccccc21`, the outcome is reported as “inactive”. `CN(C)CCCC1(O)c2ccccc2C=Cc2ccccc21` was tested, and the potentiation was 29% (active). For `N#CC1=C(Nc2ccccc2)SC=C(c2ccc(Br)cc2)N=C1N1CCOCC1`, the outcome was “inactive”. `O=C(NC(=S)Nc1nc2c(s1)CSc1ccccc1-2)c1ccccc1` was tested, and the potentiation was 68.5% (active). With `CC(C)Cc1c2c([nH]c(=S)c1C#N)CCCC2` the outcome was “inactive”. For `Nc1c(Cl)cc(C2=NCCn3nc4cc(C(F)(F)F)ccc4c32)cc1Cl`, the outcome was “inactive”. For `COc1ccc(/C=N\NC(=S)SCN2C(=O)C3CCC(C)(C2=O)C3(C)C)cc1` (stereo not given), the outcome was “inactive”. For `C1=Nc2ccccc2CN1c1ccccc1`, the outcome was “inactive”. In the case of `Cc1ccc(-c2cc(C(=O)NCc3ccccn3)c3ccccc3n2)cc1C`, the outcome is reported as “inactive”. In the case of `COc1ccc(S(=O)(=O)NCCCN2CCOCC2)cc1F`, the outcome is reported as “inactive”. `O=C(NC(=S)Nc1ccccc1N1CCCC1)c1ccc([N+](=O)[O-])cc1` was tested, and the potentiation was 100% (active). With `CC(c1ccccc1C(O)(c1ccccc1)c1ccccc1)N(C)C` (stereo not given) the outcome was “inactive”. `COc1ccc(/C=C2/S/C(=N/N=C3\CC4CCC3(C)C4(C)C)NC2=O)cc1` (stereo not given) was tested, and the potentiation was 21% (active). For `Cc1cccc(NC(=O)Nc2ccc(OCc3ccccc3)cc2)n1`, the outcome was “inactive”. With `Cc1nn(CC2CC2)c(=O)n1-c1ccc(F)cc1` the outcome was “inactive”. `CC1CCc2sc3nc(N4CCN(CCO)CC4)n4ncnc4c3c2C1` (stereo not given) was tested, and the potentiation was 200% (active). In the case of `CCSc1nnc(NC(=O)C2C3C=CC(C3)C2C(=O)O)s1` (stereo not given), the outcome is reported as “inactive”. With `COc1ccc(NC(=S)NC(=O)c2csnn2)cc1` the potentiation was 71% (active). With `COc1ccc(CCNC(=O)c2c(C)nc3ccccn23)cc1` the outcome was “inactive”. For `COc1ccccc1CNC(=O)c1oc2ccc(S(=O)(=O)N3CCOCC3)cc2c1C`, the outcome was “inactive”. With `CC(C)(C)NC(=O)C(=O)NNC(=O)C12CC3CC(CC(C3)C1)C2` the potentiation was 40% (active). For `OCCN1CCN(C2CCC(c3ccc(F)cc3)c3ccc(F)cc32)CC1` (stereo not given), the outcome was “inactive”. In the case of `Cc1cc(C(=O)CSc2nnc(N)s2)c(C)n1C1CC1`, the outcome is reported as “inactive”. With `O=C(NCc1ccco1)c1ccc(=O)oc1` the outcome was “inactive”. In the case of `COc1ccc2c(-c3ccccc3)cc(=S)[nH]c2c1`, the potentiation is reported as 50.5% (active). With `CCOC(=O)c1c(NC(=S)NC)sc2c1CC(C)(C)SC2` the potentiation was 126% (active). For `CCOc1ccc(-n2cc(-c3ccccc3)c3c(=S)nc[nH]c32)cc1`, the potentiation was 192% (active). In the case of `O=C(N/N=C/c1cccnc1)c1ccco1`, the outcome is reported as “inactive”. With `COc1ccc(CCC(=O)NCCOc2ccc(C)cc2)cc1` the outcome was “inactive”. In the case of `S=c1[nH]cnc2sc(-c3ccccc3)cc12`, the potentiation is reported as 274% (active). `CCCCCc1ccc(C(=O)CCCC)c(=S)[nH]1` was tested, and the potentiation was 154% (active). In the case of `O=Cc1cc2ccccc2nc1SCCCF`, the outcome is reported as “inactive”. In the case of `Cn1nc(SCC(=O)O)sc1=S`, the outcome is reported as “inactive”. `CC(=O)c1c(-c2ccccc2)c2cc([N+](=O)[O-])ccc2[nH]c1=O` was tested, and the outcome was “inactive”. `COCCn1c(=S)[nH]c2sc3c(c2c1=O)CCC(C)C3` (stereo not given) was tested, and the potentiation was 191% (active). In the case of `Cc1ccc(C(=O)CC(=O)c2cccc(F)c2)c(O)c1`, the potentiation is reported as 35% (active).

Each compound was assayed against Potassium voltage-gated channel subfamily KQT member 2 (Rattus norvegicus) (UniProt O88943) (assay: KCNQ2 thallium flux enhancement – KCNQ2-CHO-K1 cells, selectivity assay for KCNQ1 potentiator project (AID 493009;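 also: assay conditions were tuned for KCNQ1 rather than KCNQ2 modulators; signal is max minus min fluorescence divided by baseline after thallium stimulus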)). Settings: FluxOR thallium flux fluorescence, at 10 µM; hits give high values, scaled: buffer 0, activator control 100.
Chain of Potassium voltage-gated channel subfamily KQT member 2 (Rattus norvegicus) (O88943 whole entry, looked up): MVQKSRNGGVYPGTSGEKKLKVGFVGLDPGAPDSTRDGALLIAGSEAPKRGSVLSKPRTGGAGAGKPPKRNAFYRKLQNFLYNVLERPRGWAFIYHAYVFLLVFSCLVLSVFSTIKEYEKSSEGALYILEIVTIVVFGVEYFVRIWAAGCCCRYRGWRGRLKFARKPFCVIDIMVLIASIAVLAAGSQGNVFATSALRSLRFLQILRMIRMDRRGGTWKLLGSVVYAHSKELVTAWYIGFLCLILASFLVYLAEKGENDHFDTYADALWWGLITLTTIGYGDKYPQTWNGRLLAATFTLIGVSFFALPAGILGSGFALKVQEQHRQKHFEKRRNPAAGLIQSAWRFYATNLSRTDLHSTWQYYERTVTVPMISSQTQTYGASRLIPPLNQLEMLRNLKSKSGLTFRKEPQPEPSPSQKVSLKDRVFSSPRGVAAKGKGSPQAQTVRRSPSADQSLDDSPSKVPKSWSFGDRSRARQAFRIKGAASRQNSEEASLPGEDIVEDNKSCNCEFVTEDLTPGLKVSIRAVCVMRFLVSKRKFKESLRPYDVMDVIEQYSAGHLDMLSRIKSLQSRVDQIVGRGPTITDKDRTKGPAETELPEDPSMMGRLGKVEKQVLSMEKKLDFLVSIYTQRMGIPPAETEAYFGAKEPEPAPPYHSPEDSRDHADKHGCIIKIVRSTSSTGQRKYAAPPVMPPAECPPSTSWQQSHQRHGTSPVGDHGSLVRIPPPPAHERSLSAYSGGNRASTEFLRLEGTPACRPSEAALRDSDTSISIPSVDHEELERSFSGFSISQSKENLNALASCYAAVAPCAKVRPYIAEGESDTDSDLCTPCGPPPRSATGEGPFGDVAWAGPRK
In the case of `C/C(Cl)=C\Cn1c(O)c(N=NC(N)=S)c2cc(Br)ccc21`, the outcome is reported as “inactive”. With `Cc1ccccc1C([O-])=Nc1ccc[n+](-c2nc3ccccc3nc2NS(=O)(=O)c2ccccc2)c1` the outcome was “inactive”. `COc1ccc(-c2nc(CS(=O)CC(=O)NC3CCCC3)c(C)o2)cc1OC` (stereo not given) was tested, and the potentiation was 244% (active). With `Cc1ccc(N2C(=O)N3[C@H](c4ccc(F)cc4)[C@@H]4C(=O)N(C5CCCCC5)C(=O)[C@@H]4[C@]3(Cc3ccccc3)C2=O)cc1` the outcome was “inactive”. In the case of `CCn1c(CSc2nc3ccccc3n2C)nc2ccccc21`, the outcome is reported as “inactive”. With `CN(C)CCCC1(O)c2ccccc2C=Cc2ccccc21` the outcome was “inactive”. `N#CC1=C(Nc2ccccc2)SC=C(c2ccc(Br)cc2)N=C1N1CCOCC1` was tested, and the outcome was “inactive”. For `O=C(NC(=S)Nc1nc2c(s1)CSc1ccccc1-2)c1ccccc1`, the potentiation was 147% (active). With `CC(C)Cc1c2c([nH]c(=S)c1C#N)CCCC2` the potentiation was 143% (active). In the case of `Nc1c(Cl)cc(C2=NCCn3nc4cc(C(F)(F)F)ccc4c32)cc1Cl`, the outcome is reported as “inactive”. In the case of `COc1ccc(/C=N\NC(=S)SCN2C(=O)C3CCC(C)(C2=O)C3(C)C)cc1` (stereo not given), the outcome is reported as “inactive”. For `C1=Nc2ccccc2CN1c1ccccc1`, the outcome was “inactive”. With `Cc1ccc(-c2cc(C(=O)NCc3ccccn3)c3ccccc3n2)cc1C` the outcome was “inactive”. With `COc1ccc(S(=O)(=O)NCCCN2CCOCC2)cc1F` the outcome was “inactive”. `O=C(NC(=S)Nc1ccccc1N1CCCC1)c1ccc([N+](=O)[O-])cc1` was tested, and the potentiation was 218% (active). For `CC(c1ccccc1C(O)(c1ccccc1)c1ccccc1)N(C)C` (stereo not given), the outcome was “inactive”. With `COc1ccc(/C=C2/S/C(=N/N=C3\CC4CCC3(C)C4(C)C)NC2=O)cc1` (stereo not given) the potentiation was 186% (active). With `Cc1cccc(NC(=O)Nc2ccc(OCc3ccccc3)cc2)n1` the outcome was “inactive”. `Cc1nn(CC2CC2)c(=O)n1-c1ccc(F)cc1` was tested, and the outcome was “inactive”. For `CC1CCc2sc3nc(N4CCN(CCO)CC4)n4ncnc4c3c2C1` (stereo not given), the potentiation was 500% (active). `CCSc1nnc(NC(=O)C2C3C=CC(C3)C2C(=O)O)s1` (stereo not given) was tested, and the outcome was “inactive”. In the case of `COc1ccc(NC(=S)NC(=O)c2csnn2)cc1`, the potentiation is reported as 282% (active). In the case of `COc1ccc(CCNC(=O)c2c(C)nc3ccccn23)cc1`, the outcome is reported as “inactive”. In the case of `COc1ccccc1CNC(=O)c1oc2ccc(S(=O)(=O)N3CCOCC3)cc2c1C`, the outcome is reported as “inactive”. With `CC(C)(C)NC(=O)C(=O)NNC(=O)C12CC3CC(CC(C3)C1)C2` the potentiation was 192% (active). In the case of `OCCN1CCN(C2CCC(c3ccc(F)cc3)c3ccc(F)cc32)CC1` (stereo not given), the outcome is reported as “inactive”. For `Cc1cc(C(=O)CSc2nnc(N)s2)c(C)n1C1CC1`, the outcome was “inactive”. In the case of `O=C(NCc1ccco1)c1ccc(=O)oc1`, the outcome is reported as “inactive”. With `COc1ccc2c(-c3ccccc3)cc(=S)[nH]c2c1` the potentiation was 231% (active). With `CCOC(=O)c1c(NC(=S)NC)sc2c1CC(C)(C)SC2` the potentiation was 444% (active). In the case of `CCOc1ccc(-n2cc(-c3ccccc3)c3c(=S)nc[nH]c32)cc1`, the potentiation is reported as 389% (active). `O=C(N/N=C/c1cccnc1)c1ccco1` was tested, and the outcome was “inactive”. In the case of `COc1ccc(CCC(=O)NCCOc2ccc(C)cc2)cc1`, the outcome is reported as “inactive”. In the case of `S=c1[nH]cnc2sc(-c3ccccc3)cc12`, the potentiation is reported as 586% (active). For `CCCCCc1ccc(C(=O)CCCC)c(=S)[nH]1`, the potentiation was 300% (active). `O=Cc1cc2ccccc2nc1SCCCF` was tested, and the outcome was “inactive”. For `Cn1nc(SCC(=O)O)sc1=S`, the outcome was “inactive”. For `CC(=O)c1c(-c2ccccc2)c2cc([N+](=O)[O-])ccc2[nH]c1=O`, the outcome was “inactive”. With `COCCn1c(=S)[nH]c2sc3c(c2c1=O)CCC(C)C3` (stereo not given) the potentiation was 514% (active). For `Cc1ccc(C(=O)CC(=O)c2cccc(F)c2)c(O)c1`, the potentiation was 150% (active).
